Experimental data as given in ChEMBL document CHEMBL5058577, “EUbOPEN Chemogenomics Library 2 (Multiplex)” (2022).

System: U2OS
Test: Multiplex assay against U2OS
Format: toxicity, cell-based
Conditions: human
Summary of the method: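 On a CQ1 microscope at 37°C and 5% CO2, live cells were imaged after compound addition. They had been stained at seeding with Hoechst33342, BioTracker Green Microtubule Cytoskeleton Dye, MitoTracker Red and Annexin V Alexa Fluor 680. CellPathfinder machine-learning gating assigned cells to Hoechst high-intensity objects or normal cells, normal cells to healthy, pyknosed or fragmented nuclei, and pyknosed cells to mitotic or apoptotic. Tubulin, mitochondrial-mass and membrane-permeability phenotypes are per cents of healthy-nucleus cells.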

[1] = 12 h, 1 µM, compound concentration 1 uM, replicate 1
[2] = 12 h, 1 µM, compound concentration 1 uM, replicate 2
[3] = 12 h, 10 µM, compound concentration 10 uM, replicate 1
[4] = 12 h, 10 µM, compound concentration 10 uM, replicate 2
[5] = 24 h, 1 µM, compound concentration 1 uM, replicate 1
[6] = 24 h, 1 µM, compound concentration 1 uM, replicate 2
[7] = 24 h, 10 µM, compound concentration 10 uM, replicate 1
[8] = 24 h, 10 µM, compound concentration 10 uM, replicate 2
[9] = 48 h, 1 µM, compound concentration 1 uM, replicate 1
[10] = 48 h, 1 µM, compound concentration 1 uM, replicate 2
[11] = 48 h, 10 µM, compound concentration 10 uM, replicate 1
[12] = 48 h, 10 µM, compound concentration 10 uM, replicate 2

Structure (SMILES): CCCCC[C@H](O)/C=C/[C@H]1[C@H](O)CC(=O)[C@@H]1CCCCCCC(=O)O [ALPROSTADIL]
- Population Apoptotic (%) [1]: 100%
- Population Fragmented Nuclei (%) [1]: 31%
- Population Healthy Nuclei (%) [1]: 62%
- Population Hoechst High Intensity Objects (%) [1]: 1%
- Population Membrane Permeable-Phenotype (%) [1]: 4%
- Population Mitochondria Different-Phenotype (%) [1]: 2%
- Population Mitotic Cells (%) [1]: 0%
- Population Normal (%) [1]: 98%
- Population Pyknosed Nuclei (%) [1]: 6%
- Population Tubulin-Different-Phenotype (%) [1]: 2%
- Total Cell Count [1]: 219
- Population Apoptotic (%) [2]: 77%
- Population Fragmented Nuclei (%) [2]: 11%
- Population Healthy Nuclei (%) [2]: 81%
- Population Hoechst High Intensity Objects (%) [2]: 0%
- Population Membrane Permeable-Phenotype (%) [2]: 9%
- Population Mitochondria Different-Phenotype (%) [2]: 5%
- Population Mitotic Cells (%) [2]: 22%
- Population Normal (%) [2]: 100%
- Population Tubulin-Different-Phenotype (%) [2]: 6%
- Total Cell Count [2]: 132
- Population Apoptotic (%) [3]: 71%
- Population Fragmented Nuclei (%) [3]: 23%
- Population Healthy Nuclei (%) [3]: 69%
- Population Hoechst High Intensity Objects (%) [3]: 1%
- Population Membrane Permeable-Phenotype (%) [3]: 1%
- Population Mitochondria Different-Phenotype (%) [3]: 0%
- Population Mitotic Cells (%) [3]: 28%
- Population Normal (%) [3]: 98%
- Population Pyknosed Nuclei (%) [3]: 6%
- Population Tubulin-Different-Phenotype (%) [3]: 0%
- Total Cell Count [3]: 222
- Population Apoptotic (%) [4]: 77%
- Population Fragmented Nuclei (%) [4]: 15%
- Population Healthy Nuclei (%) [4]: 75%
- Population Hoechst High Intensity Objects (%) [4]: 2%
- Population Membrane Permeable-Phenotype (%) [4]: 5%
- Population Mitochondria Different-Phenotype (%) [4]: 3%
- Population Mitotic Cells (%) [4]: 22%
- Population Normal (%) [4]: 97%
- Population Pyknosed Nuclei (%) [4]: 8%
- Population Tubulin-Different-Phenotype (%) [4]: 5%
- Total Cell Count [4]: 104
- Population Apoptotic (%) [5]: 91%
- Population Fragmented Nuclei (%) [5]: 25%
- Population Healthy Nuclei (%) [5]: 65%
- Population Hoechst High Intensity Objects (%) [5]: 1%
- Population Membrane Permeable-Phenotype (%) [5]: 5%
- Population Mitochondria Different-Phenotype (%) [5]: 2%
- Population Mitotic Cells (%) [5]: 8%
- Population Normal (%) [5]: 98%
- Population Pyknosed Nuclei (%) [5]: 9%
- Population Tubulin-Different-Phenotype (%) [5]: 3%
- Total Cell Count [5]: 263
- Population Apoptotic (%) [6]: 87%
- Population Fragmented Nuclei (%) [6]: 14%
- Population Healthy Nuclei (%) [6]: 75%
- Population Hoechst High Intensity Objects (%) [6]: 0%
- Population Membrane Permeable-Phenotype (%) [6]: 8%
- Population Mitochondria Different-Phenotype (%) [6]: 4%
- Population Mitotic Cells (%) [6]: 12%
- Population Normal (%) [6]: 99%
- Total Cell Count [6]: 166
- Population Apoptotic (%) [7]: 94%
- Population Fragmented Nuclei (%) [7]: 19%
- Population Healthy Nuclei (%) [7]: 74%
- Population Hoechst High Intensity Objects (%) [7]: 1%
- Population Membrane Permeable-Phenotype (%) [7]: 5%
- Population Mitochondria Different-Phenotype (%) [7]: 0%
- Population Mitotic Cells (%) [7]: 5%
- Population Normal (%) [7]: 98%
- Population Pyknosed Nuclei (%) [7]: 6%
- Population Tubulin-Different-Phenotype (%) [7]: 3%
- Total Cell Count [7]: 271
- Population Apoptotic (%) [8]: 100%
- Population Fragmented Nuclei (%) [8]: 12%
- Population Healthy Nuclei (%) [8]: 76%
- Population Hoechst High Intensity Objects (%) [8]: 0%
- Population Membrane Permeable-Phenotype (%) [8]: 4%
- Population Mitochondria Different-Phenotype (%) [8]: 2%
- Population Mitotic Cells (%) [8]: 0%
- Population Normal (%) [8]: 99%
- Population Pyknosed Nuclei (%) [8]: 10%
- Population Tubulin-Different-Phenotype (%) [8]: 1%
- Total Cell Count [8]: 131
- Population Apoptotic (%) [9]: 87%
- Population Fragmented Nuclei (%) [9]: 22%
- Population Healthy Nuclei (%) [9]: 68%
- Population Hoechst High Intensity Objects (%) [9]: 2%
- Population Membrane Permeable-Phenotype (%) [9]: 4%
- Population Mitochondria Different-Phenotype (%) [9]: 2%
- Population Mitotic Cells (%) [9]: 12%
- Population Normal (%) [9]: 97%
- Population Pyknosed Nuclei (%) [9]: 9%
- Population Tubulin-Different-Phenotype (%) [9]: 2%
- Total Cell Count [9]: 367
- Population Apoptotic (%) [10]: 95%
- Population Fragmented Nuclei (%) [10]: 18%
- Population Healthy Nuclei (%) [10]: 71%
- Population Hoechst High Intensity Objects (%) [10]: 3%
- Population Membrane Permeable-Phenotype (%) [10]: 6%
- Population Mitochondria Different-Phenotype (%) [10]: 5%
- Population Mitotic Cells (%) [10]: 4%
- Population Normal (%) [10]: 96%
- Population Tubulin-Different-Phenotype (%) [10]: 6%
- Total Cell Count [10]: 236
- Population Apoptotic (%) [11]: 88%
- Population Fragmented Nuclei (%) [11]: 13%
- Population Healthy Nuclei (%) [11]: 76%
- Population Hoechst High Intensity Objects (%) [11]: 0%
- Population Membrane Permeable-Phenotype (%) [11]: 4%
- Population Mitochondria Different-Phenotype (%) [11]: 0%
- Population Mitotic Cells (%) [11]: 11%
- Population Normal (%) [11]: 99%
- Population Pyknosed Nuclei (%) [11]: 10%
- Population Tubulin-Different-Phenotype (%) [11]: 3%
- Total Cell Count [11]: 362
- Population Apoptotic (%) [12]: 100%
- Population Fragmented Nuclei (%) [12]: 11%
- Population Healthy Nuclei (%) [12]: 77%
- Population Hoechst High Intensity Objects (%) [12]: 2%
- Population Membrane Permeable-Phenotype (%) [12]: 6%
- Population Mitochondria Different-Phenotype (%) [12]: 1%
- Population Mitotic Cells (%) [12]: 0%
- Population Normal (%) [12]: 97%
- Population Tubulin-Different-Phenotype (%) [12]: 4%
- Total Cell Count [12]: 165

Structure (SMILES): OCCCNc1cc(-c2ccnc(Nc3cccc(Cl)c3)n2)ccn1
- Population Apoptotic (%) [1]: 88%
- Population Fragmented Nuclei (%) [1]: 38%
- Population Healthy Nuclei (%) [1]: 52%
- Population Hoechst High Intensity Objects (%) [1]: 3%
- Population Membrane Permeable-Phenotype (%) [1]: 8%
- Population Mitochondria Different-Phenotype (%) [1]: 4%
- Population Mitotic Cells (%) [1]: 11%
- Population Normal (%) [1]: 97%
- Population Pyknosed Nuclei (%) [1]: 9%
- Population Tubulin-Different-Phenotype (%) [1]: 4%
- Total Cell Count [1]: 200
- Population Apoptotic (%) [2]: 80%
- Population Fragmented Nuclei (%) [2]: 27%
- Population Healthy Nuclei (%) [2]: 51%
- Population Hoechst High Intensity Objects (%) [2]: 5%
- Population Membrane Permeable-Phenotype (%) [2]: 10%
- Population Mitochondria Different-Phenotype (%) [2]: 18%
- Population Mitotic Cells (%) [2]: 20%
- Population Normal (%) [2]: 94%
- Population Pyknosed Nuclei (%) [2]: 20%
- Population Tubulin-Different-Phenotype (%) [2]: 5%
- Total Cell Count [2]: 76
- Population Apoptotic (%) [3]: 85%
- Population Fragmented Nuclei (%) [3]: 37%
- Population Healthy Nuclei (%) [3]: 56%
- Population Hoechst High Intensity Objects (%) [3]: 4%
- Population Membrane Permeable-Phenotype (%) [3]: 46%
- Population Mitochondria Different-Phenotype (%) [3]: 36%
- Population Mitotic Cells (%) [3]: 14%
- Population Normal (%) [3]: 95%
- Population Pyknosed Nuclei (%) [3]: 6%
- Population Tubulin-Different-Phenotype (%) [3]: 46%
- Total Cell Count [3]: 237
- Population Apoptotic (%) [4]: 91%
- Population Fragmented Nuclei (%) [4]: 24%
- Population Healthy Nuclei (%) [4]: 64%
- Population Hoechst High Intensity Objects (%) [4]: 10%
- Population Membrane Permeable-Phenotype (%) [4]: 47%
- Population Mitochondria Different-Phenotype (%) [4]: 51%
- Population Mitotic Cells (%) [4]: 8%
- Population Normal (%) [4]: 89%
- Population Pyknosed Nuclei (%) [4]: 11%
- Population Tubulin-Different-Phenotype (%) [4]: 61%
- Total Cell Count [4]: 118
- Population Apoptotic (%) [5]: 96%
- Population Fragmented Nuclei (%) [5]: 43%
- Population Healthy Nuclei (%) [5]: 43%
- Population Hoechst High Intensity Objects (%) [5]: 7%
- Population Membrane Permeable-Phenotype (%) [5]: 10%
- Population Mitochondria Different-Phenotype (%) [5]: 10%
- Population Mitotic Cells (%) [5]: 4%
- Population Normal (%) [5]: 92%
- Population Pyknosed Nuclei (%) [5]: 13%
- Population Tubulin-Different-Phenotype (%) [5]: 6%
- Total Cell Count [5]: 200
- Population Apoptotic (%) [6]: 94%
- Population Fragmented Nuclei (%) [6]: 40%
- Population Healthy Nuclei (%) [6]: 33%
- Population Membrane Permeable-Phenotype (%) [6]: 16%
- Population Mitochondria Different-Phenotype (%) [6]: 25%
- Population Mitotic Cells (%) [6]: 5%
- Population Pyknosed Nuclei (%) [6]: 25%
- Population Tubulin-Different-Phenotype (%) [6]: 16%
- Total Cell Count [6]: 77
- Population Apoptotic (%) [7]: 88%
- Population Fragmented Nuclei (%) [7]: 37%
- Population Healthy Nuclei (%) [7]: 50%
- Population Hoechst High Intensity Objects (%) [7]: 11%
- Population Membrane Permeable-Phenotype (%) [7]: 34%
- Population Mitochondria Different-Phenotype (%) [7]: 40%
- Population Mitotic Cells (%) [7]: 12%
- Population Normal (%) [7]: 88%
- Population Pyknosed Nuclei (%) [7]: 12%
- Population Tubulin-Different-Phenotype (%) [7]: 37%
- Total Cell Count [7]: 229
- Population Apoptotic (%) [8]: 95%
- Population Fragmented Nuclei (%) [8]: 30%
- Population Healthy Nuclei (%) [8]: 49%
- Population Hoechst High Intensity Objects (%) [8]: 12%
- Population Membrane Permeable-Phenotype (%) [8]: 43%
- Population Mitochondria Different-Phenotype (%) [8]: 54%
- Population Mitotic Cells (%) [8]: 4%
- Population Normal (%) [8]: 87%
- Population Pyknosed Nuclei (%) [8]: 20%
- Population Tubulin-Different-Phenotype (%) [8]: 61%
- Total Cell Count [8]: 128
- Population Apoptotic (%) [9]: 95%
- Population Fragmented Nuclei (%) [9]: 56%
- Population Healthy Nuclei (%) [9]: 22%
- Population Hoechst High Intensity Objects (%) [9]: 16%
- Population Membrane Permeable-Phenotype (%) [9]: 30%
- Population Mitochondria Different-Phenotype (%) [9]: 14%
- Population Mitotic Cells (%) [9]: 4%
- Population Normal (%) [9]: 83%
- Population Pyknosed Nuclei (%) [9]: 21%
- Population Tubulin-Different-Phenotype (%) [9]: 26%
- Total Cell Count [9]: 227
- Population Apoptotic (%) [10]: 100%
- Population Fragmented Nuclei (%) [10]: 59%
- Population Healthy Nuclei (%) [10]: 11%
- Population Hoechst High Intensity Objects (%) [10]: 12%
- Population Mitochondria Different-Phenotype (%) [10]: 20%
- Population Mitotic Cells (%) [10]: 0%
- Population Normal (%) [10]: 87%
- Population Pyknosed Nuclei (%) [10]: 28%
- Population Tubulin-Different-Phenotype (%) [10]: 10%
- Total Cell Count [10]: 99
- Population Apoptotic (%) [11]: 94%
- Population Fragmented Nuclei (%) [11]: 47%
- Population Healthy Nuclei (%) [11]: 31%
- Population Hoechst High Intensity Objects (%) [11]: 21%
- Population Membrane Permeable-Phenotype (%) [11]: 43%
- Population Mitochondria Different-Phenotype (%) [11]: 45%
- Population Mitotic Cells (%) [11]: 5%
- Population Normal (%) [11]: 78%
- Population Pyknosed Nuclei (%) [11]: 21%
- Population Tubulin-Different-Phenotype (%) [11]: 45%
- Total Cell Count [11]: 223
- Population Apoptotic (%) [12]: 96%
- Population Fragmented Nuclei (%) [12]: 50%
- Population Healthy Nuclei (%) [12]: 25%
- Population Hoechst High Intensity Objects (%) [12]: 23%
- Population Membrane Permeable-Phenotype (%) [12]: 65%
- Population Mitochondria Different-Phenotype (%) [12]: 34%
- Population Mitotic Cells (%) [12]: 4%
- Population Normal (%) [12]: 76%
- Population Pyknosed Nuclei (%) [12]: 24%
- Population Tubulin-Different-Phenotype (%) [12]: 65%
- Total Cell Count [12]: 134
